Measurements reported in PMC7614232 (Organic & biomolecular chemistry, 2022).
Like-named read-outs stand apart in the source and are kept apart here.

Columns and labels:
[1] = biological target: T1, GMIIb (Golgi α-mannosidase) (Drosophila melanogaster, UniProt Q9VF33); assay: α-mannosidase inhibition assay with pNP-Man, GMIIb; type: biochemical; settings: for SI^a = IC50(LManII)/IC50(GMIIb): selectivity index
T1 sequence (Q9VF33 31-1249): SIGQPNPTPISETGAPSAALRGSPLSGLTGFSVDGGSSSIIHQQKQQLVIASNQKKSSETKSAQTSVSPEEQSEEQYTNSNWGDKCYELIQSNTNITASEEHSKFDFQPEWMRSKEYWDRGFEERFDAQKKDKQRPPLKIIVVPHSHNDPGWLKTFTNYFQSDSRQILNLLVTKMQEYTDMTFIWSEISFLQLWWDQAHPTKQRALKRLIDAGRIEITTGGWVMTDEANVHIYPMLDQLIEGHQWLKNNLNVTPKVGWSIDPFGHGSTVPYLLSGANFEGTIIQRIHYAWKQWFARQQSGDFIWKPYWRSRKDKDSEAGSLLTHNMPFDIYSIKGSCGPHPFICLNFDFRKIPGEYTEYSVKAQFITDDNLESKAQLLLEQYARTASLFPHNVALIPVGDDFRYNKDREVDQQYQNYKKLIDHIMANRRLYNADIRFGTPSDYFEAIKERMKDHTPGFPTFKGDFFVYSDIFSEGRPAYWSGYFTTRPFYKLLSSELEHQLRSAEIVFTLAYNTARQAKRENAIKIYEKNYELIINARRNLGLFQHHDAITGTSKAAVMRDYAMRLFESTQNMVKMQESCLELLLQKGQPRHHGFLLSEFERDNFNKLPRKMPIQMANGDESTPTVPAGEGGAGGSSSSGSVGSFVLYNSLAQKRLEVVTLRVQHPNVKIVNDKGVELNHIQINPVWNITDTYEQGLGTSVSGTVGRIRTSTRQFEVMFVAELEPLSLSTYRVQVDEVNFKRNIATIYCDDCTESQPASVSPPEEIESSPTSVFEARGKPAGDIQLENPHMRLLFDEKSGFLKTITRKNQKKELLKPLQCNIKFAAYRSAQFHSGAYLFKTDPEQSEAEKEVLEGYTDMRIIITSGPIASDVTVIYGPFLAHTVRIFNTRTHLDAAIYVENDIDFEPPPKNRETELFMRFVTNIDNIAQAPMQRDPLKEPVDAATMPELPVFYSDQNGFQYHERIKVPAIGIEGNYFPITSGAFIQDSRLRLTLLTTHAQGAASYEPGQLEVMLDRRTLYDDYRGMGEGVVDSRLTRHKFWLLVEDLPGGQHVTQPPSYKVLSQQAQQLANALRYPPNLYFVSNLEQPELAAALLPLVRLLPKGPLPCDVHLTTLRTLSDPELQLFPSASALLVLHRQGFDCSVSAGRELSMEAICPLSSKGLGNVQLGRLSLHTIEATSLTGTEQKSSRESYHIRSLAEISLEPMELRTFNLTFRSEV

[2] = biological target: T2, LManII (lysosomal α-mannosidase) (Drosophila melanogaster, UniProt Q9VKV1); assay: α-mannosidase inhibition assay with pNP-Man, LManII; type: biochemical; settings: for Ki: Dixon plots, pNP-Man 0.5-4 mM
T2 sequence (Q9VKV1 25-1080): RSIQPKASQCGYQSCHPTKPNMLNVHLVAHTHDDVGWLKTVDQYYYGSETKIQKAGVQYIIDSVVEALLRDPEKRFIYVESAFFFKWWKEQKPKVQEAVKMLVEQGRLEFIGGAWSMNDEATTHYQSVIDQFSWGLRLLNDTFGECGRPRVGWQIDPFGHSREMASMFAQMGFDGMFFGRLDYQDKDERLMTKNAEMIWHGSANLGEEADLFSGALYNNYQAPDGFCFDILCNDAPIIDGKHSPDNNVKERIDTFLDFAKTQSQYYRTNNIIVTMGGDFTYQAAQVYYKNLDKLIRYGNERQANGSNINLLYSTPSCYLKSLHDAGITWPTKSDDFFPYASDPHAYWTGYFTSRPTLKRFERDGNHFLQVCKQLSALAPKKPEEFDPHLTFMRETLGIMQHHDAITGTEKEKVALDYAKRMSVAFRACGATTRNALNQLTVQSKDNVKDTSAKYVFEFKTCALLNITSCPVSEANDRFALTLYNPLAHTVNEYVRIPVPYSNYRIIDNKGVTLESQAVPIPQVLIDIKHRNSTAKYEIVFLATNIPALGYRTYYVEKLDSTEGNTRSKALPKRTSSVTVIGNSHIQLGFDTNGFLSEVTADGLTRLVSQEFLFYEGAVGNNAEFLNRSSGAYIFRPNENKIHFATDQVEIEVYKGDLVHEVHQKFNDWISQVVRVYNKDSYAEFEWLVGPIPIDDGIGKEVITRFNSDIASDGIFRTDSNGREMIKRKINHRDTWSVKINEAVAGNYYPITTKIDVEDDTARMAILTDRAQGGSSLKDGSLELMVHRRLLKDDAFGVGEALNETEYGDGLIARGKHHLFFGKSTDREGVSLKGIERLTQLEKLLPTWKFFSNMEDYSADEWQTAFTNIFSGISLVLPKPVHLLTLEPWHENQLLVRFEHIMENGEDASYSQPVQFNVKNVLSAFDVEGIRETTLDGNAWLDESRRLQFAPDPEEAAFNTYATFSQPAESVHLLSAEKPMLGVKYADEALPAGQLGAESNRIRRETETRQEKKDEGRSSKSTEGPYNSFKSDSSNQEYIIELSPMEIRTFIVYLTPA
Outline: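 Recombinant Drosophila lysosomal α-mannosidase, isolated and purified, assayed in 50 mM acetate buffer at pH 5.2. Compound (50 mM DMSO solution diluted in water) preincubated with enzyme 5 min at rt before pNP-Man was added. Incubated 1-2 h at 37 °C, stopped with 0.5 M sodium carbonate, p-nitrophenol read at 405 nm. […] Three independent experiments in duplicate.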

[3] = read-out: IC50 GMIIb, 2 mM pNP-Man, pH 6.0
[4] = read-out: Ki GMIIb, Dixon plots, pNP-Man 0.5-4 mM, pH 6.0
[5] = read-out: IC50 LManII, 2 mM pNP-Man, pH 5.2

| Structure (SMILES) | IC50 [1] | SI^a = IC50(LManII)/IC50(GMIIb) [1] | IC50 [2] | IC50 [1, 3] | IC50 [2, 5] | further results |
| --- | --- | --- | --- | --- | --- | --- |
| OC[C@@H]1[C@H](O)[C@H](O)CN1Cc1ccccc1 [Compound 4, N-Benzyl-1,4-dideoxy-1,4-imino-d-lyxitol] | 11 ± 1.3 µM | 61 | 675 ± 67 µM | – | – | – |
| Cl.N=C(N)NCc1ccc(CN2C[C@@H](O)[C@@H](O)[C@H]2CO)cc1 [Compound 9, 1,4-Dideoxy-N-4-guanidinomethylbenzyl-1,4-imino-d-lyxitol hydrochloride] | – | 142 | – | 2.4 ± 0.1 µM | 340 ± 35 µM | Ki [1, 4]: 0.83 µM; Ki ([2]; read-out: Ki LManII, pH 5.2): 165 µM |
| OCC1C(O)C(O)CN1Cc1ccc(I)cc1 (stereo not drawn) [Compound 16, 1,4-Dideoxy-1,4-imino-N-4-iodobenzyl-d-lyxitol] | – | 105 | – | 4.4 ± 0.2 µM | 460 ± 53 µM | – |
| OC[C@@H]1[C@H](O)[C@H](O)CN1Cc1ccc2ccccc2c1 [Compound 17, 1,4-Dideoxy-1,4-imino-N-(naphthalen-2-ylmethyl)-d-lyxitol] | – | 111 | – | 7.6 ± 1.1 µM | 845 ± 170 µM | IC50 ([1]; read-out: IC50 GMIIb, 2 mM pNP-Man, pH 6.0, listed as N-2-naphtylmethyl): 2.4 µM |
| OCC1C(O)C(O)CN1CCc1cccc2ccccc12 (stereo not drawn) [Compound 18, 1,4-Dideoxy-1,4-imino-N-(2-(naphthalen-1-yl)ethyl)-d-lyxitol] | – | 27 | – | 0.45 ± 0.08 µM | 12 ± 1.3 µM | Ki [1, 4]: 0.16 µM; Ki ([1]; read-out: Ki(GMIIb)): 0.15 µM; Ki ([2]; read-out: Ki LManII, pH 5.2): 3.9 µM |
| OC[C@@H]1[C@H](O)[C@H](O)CN1CC1CCCCC1 [Compound 19, N-Cyclohexylmethyl-1,4-dideoxy-1,4-imino-d-lyxitol] | 3.5 ± 0.3 µM | 54 | 190 ± 53 µM | – | – | – |
| OC[C@@H]1[C@H](O)[C@H](O)CN1CC1CCOCC1 [Compound 20] | – | 63 | – | 15.5 ± 0.5 µM | 980 ± 102 µM | – |
| CCCCCCCCCCCCN1C[C@@H](O)[C@@H](O)[C@H]1CO [Compound 21, 1,4-Dideoxy-N-dodecyl-1,4-imino-d-lyxitol] | 0.4 ± 0.05 µM | 30 | 11.8 ± 1.2 µM | – | – | – |
| Cl.N=C(N)NCCCCCCCCCCN1C[C@@H](O)[C@@H](O)[C@H]1CO [Compound 25, 1,4-Dideoxy-N-(10-guanidinodecyl)-1,4-imino-d-lyxitol hydrochloride] | 0.45 ± 0.1 µM | 18 | 8.3 ± 2.1 µM | – | – | – |
| Cl.N=C(N)CCCCCCCCCN1C[C@@H](O)[C@@H](O)[C@H]1CO [Compound 26, N-(9-amidinononyl)-1,4-dideoxy-1,4-imino-d-lyxitol hydrochloride] | 0.19 ± 0.02 µM | 35 | 6.7 ± 1.2 µM | – | – | Ki [1]: 0.04 µM; Ki ([2]; Ki LManII, pH 5.2): 3.2 µM |
